High-throughput results from PubChem BioAssay.
Rpn11 inh: Rpn11 (PSMD14) deubiquitinase inhibitors, primary screen, biochemical, fluorescence polarization, uHTS; human 26S proteasome, Ub4-pepOG fluorescence polarization; 20S core pre-blocked with epoxomicin; inhibition, % at 20 µM; actives 0.59% (n = 360,000);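 active = inhibition at 20 µM, scaled to each plate's controls, above about 33%, limit read from the data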
NadD block: inhibitors of S. aureus NadD, primary screen, biochemical, colorimetric, uHTS. purified NadD enzyme, colorimetric absorbance read-out. actives 0.78% (n = 360,000). inhibition, % at 20 µM. AID 602399, 2012. Nicotinate-nucleotide adenylyltransferase NadD (Staphylococcus aureus N315); in the data active = inhibition above about 26%
TPT1 inh: Candida albicans TPT1 enzyme inhibitors, primary screen, biochemical, fluorescence polarization; inhibition, % at 5 µM; actives 0.81% (n = 300,000); recombinant caTPT1, FP RNA substrate dephosphorylation; AID 1962, 2009; tRNA 2'-phosphotransferase TPT1 (Candida albicans SC5314);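 active = inhibition above the mean of all tested compounds plus 3 SD, set per screening campaign, cut at about 24% in these data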;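 also: plate controls were DMSO alone for no effect and ferristatin control at 100 nM for full effect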
HNF4A DNA FP: change in binding of human HNF4A to DNA, primary screen, biochemical, fluorescence polarization, FITC-DNA; AID 1224865, 2016; actives 0.3% (n = 360,000); 1 h; activity change, % at 10 µM; in the data active = activity change above about 30%, passing the limit was not always enough
CSN inh: inhibitors of CSN-mediated cullin deneddylation, primary screen, biochemical, fluorescence polarization, uHTS; COP9 signalosome complex subunit 5 (Homo sapiens), Q92905; Purified CSN, SCF-Nedd8-OG deneddylation; inhibition, % at 12.5 µM; actives 0.38% (n = 360,000);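 active = pattern-corrected inhibition above about 35%, with an unprinted fluorescence ratio check between 0.5 and 1.5, limit read from the data, passing the limit was not always enough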;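 also: 0% = enzyme with substrate and 100% = substrate without enzyme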
Target sequence (Q92905 whole entry, looked up, one chain of several): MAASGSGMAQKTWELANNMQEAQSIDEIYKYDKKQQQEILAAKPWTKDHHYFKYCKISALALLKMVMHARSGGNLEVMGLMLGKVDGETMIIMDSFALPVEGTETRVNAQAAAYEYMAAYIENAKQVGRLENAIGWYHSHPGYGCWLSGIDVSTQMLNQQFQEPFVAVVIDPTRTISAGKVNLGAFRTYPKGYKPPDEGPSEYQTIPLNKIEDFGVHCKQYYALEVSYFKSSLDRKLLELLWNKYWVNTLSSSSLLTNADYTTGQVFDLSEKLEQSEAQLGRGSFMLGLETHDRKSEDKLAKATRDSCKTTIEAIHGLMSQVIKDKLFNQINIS
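Assay system: purified human Csn5 enzyme expressed in HEK293T cells; Input: 0.24 nM Csn5 enzyme, final concentration; Reagent: 10 nM SCFSkp2-Nedd8OG; Compound dosing: 12.5 µM single point; Times: reaction 90 min, room temperature; Technique: fluorescence polarization readout.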
PP1 inh: PP1-alpha phosphatase inhibitors, primary screen, counter-screen for PP5 inhibitor project, biochemical, fluorescence, OMFP substrate, single point | inhibition, % at 6.7 µM | actives 0.9% (n = 320,000) | purified PP1alpha;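 active = inhibition above the mean inhibition of all tested compounds plus 3 SD, computed separately for each screening campaign, cut at about 15% in these data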
caTPT1 confirm: Candida albicans TPT1 inhibitors, confirmation, biochemical, fluorescence polarization, triplicate; shares compounds with TPT1 inh; recombinant caTPT1, RNase T1 coupled; inhibition, % at 5 µM; actives 74% (n = 2,400); AID 2149, 2009;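 active = inhibition above the primary screen limit, the mean inhibition of all tested compounds plus 3 SD, cut at about 25% in these data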
RNase T1 counter: RNase T1 inhibitors, counter-screen for TPT1 inhibitor project, biochemical, fluorescence polarization | RNase T1 cleavage, 1536-well | shares compounds with TPT1 inh | actives 83% (n = 2,400) | inhibition, % at 5 µM | AID 2153, 2009;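 active = inhibition above the solvent-only control well mean plus 3 SD, limit set per screening run, cut at about 23% in these data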;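 also: plate controls were DMSO wells with enzyme for no effect and wells without RNase T1 for full effect; inhibitors block cleavage so intact labeled substrate keeps polarization high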
Target sequence (P00651 whole entry, looked up): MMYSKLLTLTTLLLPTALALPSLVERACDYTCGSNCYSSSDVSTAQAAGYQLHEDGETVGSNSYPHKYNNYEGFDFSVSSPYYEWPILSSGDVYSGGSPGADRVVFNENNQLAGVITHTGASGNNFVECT
PP1 inh confirm: PP1 phosphatase inhibitors, confirmation, biochemical, fluorescence, OMFP substrate, triplicate; shares compounds with PP1 inh; inhibition, % at 6.7 µM; purified PP1alpha; AID 2358, 2010; actives 52% (n = 1,900);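 active = mean PP1 inhibition above a set limit taken from the earlier primary screen, cut at about 15% in these data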
PP5 inh counter: PP5 phosphatase inhibition by PP1 hits, confirmation, counter-screen for PP1 inhibitor project, biochemical, fluorescence, triplicate; shares compounds with PP1 inh; purified PP5c, OMFP fluorescence; inhibition, % at 6.7 µM; actives 4% (n = 1,900); AID 2360, 2010;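 active = mean PP5 inhibition over triplicate wells above about 9.5% taken from the earlier PP1 screen, limit read from the data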
Rpn11 inh conf: Rpn11 (PSMD14) deubiquitinase inhibitors, confirmation, biochemical, fluorescence polarization, single concentration; shares compounds with Rpn11 inh; purified human 26S proteasome, Ub4-pepOG fluorescence polarization; proteasome pretreated with epoxomicin; inhibition, % at 20 µM; actives 29% (n = 1,900)
MMP-2 inh: MMP-2 enzyme inhibition, confirmation, counter-screen for RPN11 inhibitor project, biochemical, fluorescence, single concentration; shares compounds with Rpn11 inh; recombinant MMP-2, FRET peptide cleavage fluorescence; inhibition, % at 20 µM; actives 4% (n = 1,900); AID 602330, 2012;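 also: human MMP-2 activated beforehand with APMA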
Thrombin inh: bovine thrombin protease inhibition, confirmation, counter-screen for Rpn11 inhibitor project, biochemical, fluorescence polarization, single concentration. shares compounds with Rpn11 inh. bovine thrombin cleavage of Ub4-pepOG. inhibition, % at 20 µM. actives 13% (n = 1,900). AID 602333, 2012;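 active = mean inhibition at least 40% at 20 µM, or signal 3 deviations below plate average, so some actives read negative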;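 also: plate controls were thrombin with DMSO for no effect and buffer wells lacking thrombin for full effect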
NadD inh conf: inhibitors of S. aureus NadD, confirmation, biochemical, colorimetric, single concentration. actives 13% (n = 2,000). purified S. aureus NadD, colorimetric enzyme assay. inhibition, % at 20 µM. shares compounds with NadD block; in the data active = inhibition mostly above about 42%, no sharp cut-off; inactive = mostly below about 42%
The depositor's hits bear a star; x = not tested or not shown. The list is not random: actives were taken first. Their share in the collection is about 2.7%. Rule as the data show it, unless noted: active = inhibition above about 40%; inactive = the rest.

SMILES	Rpn11 inh	NadD block	TPT1 inh	HNF4A DNA FP	CSN inh	PP1 inh	caTPT1 confirm	RNase T1 counter	others
Cc1ccc(-c2cc(-c3ccco3)c3c(N)c(C(=O)NN)oc3n2)cc1	18	28*	72*	11	-4	18*	35*	43*	PP1 inh confirm=13;PP5 inh counter=6;NadD inh conf=1
CCCCC1(C)OC(=O)C(=Cc2ccc(N(CC)CC)cc2)C(=O)O1 (centres undefined)	55*	14	92*	7	27	0	167*	155*	Rpn11 inh conf=92*;MMP-2 inh=-29;Thrombin inh=90*
Cc1c(N=C2N=C(NC(=O)c3cccs3)c3ccccc32)c(=O)n(-c2ccccc2)n1C	x	31*	85*	48	34	-1	113*	113*	NadD inh conf=12
CCC(=O)NC(c1ccccc1OC)c1ccc2cccnc2c1O (centres undefined)	9	3	-6	-2	0	0	x	x
COc1ccc(NC(=O)CSc2nc3nc(C)cc(C)c3c(=O)[nH]2)cc1	2	5	25*	-6	0	77*	6	8	PP1 inh confirm=-2;PP5 inh counter=-2
COc1cc2c(=O)n(CCC(=O)NCC3CCCO3)c(=O)n(CC(=O)Nc3ccc(F)cc3)c2cc1OC (centres undefined)	3	1	-2	0	-2	5	x	x
Cc1cc(C)c(C)c(S(=O)(=O)N2CCC(C(=O)NCC(c3ccccc3)N(C)C)CC2)c1C (centres undefined)	-7	-8	-3	4	-4	-7	x	x
CC1CN=C(N(C(=O)Nc2ccccc2)C(C)C)S1 (centres undefined)	-3	-5	1	2	-2	-3	x	x
CCN(C(=O)COC(=O)c1nc(Cl)ccc1Cl)C1CCS(=O)(=O)C1 (centres undefined)	-1	4	3	-1	0	-10	x	x
